These results are taken from ChEMBL document CHEMBL4330056, “Synthesis and Cytotoxic and Antiviral Profiling of Pyrrolo- and Furo-Fused 7-Deazapurine Ribonucleosides” (J Med Chem, 2018).

Calls of active or inactive are those of the source. The rule behind the calls is not given here.

Series [1] has as its target T1, Adenosine kinase (Homo sapiens, UniProt P55263). The series can be described thus: Substrate activity at recombinant human ADK assessed as compound phosphorylation at 50 uM after 20 mins in presence of [3H]-adenosine by UPLC. Format: ADME.
The test system of series [2] is Human alphaherpesvirus 1. The series can be described thus: Antiviral activity against human herpesvirus 1 HF infected in African green monkey Vero cells assessed as inhibited virus-induced cytopathic effect incubated for 3 days by XTT assay. It is filed as functional, organism-based. (In general: Cytopathic effects are the visible damage that an infection or toxin causes in cultured cells.)

Series [3] concerns CCRF-CEM. Nature of the series: DNA incorporation activity in human CCRF-CEM assessed as dMP content per microgram of nucleic acid at 4.48 uM after 2.5 hrs […]. Format: functional.
The test system of series [4] is CCRF-CEM. The series can be described thus: RNA incorporation activity in human CCRF-CEM assessed as NMP content per microgram of nucleic acid at 4.48 uM after 2.5 hrs […]. Format: functional.
For series [5], the target named is T1, Adenosine kinase. The series can be described thus: Drug metabolism in human HCT116 cells assessed as ADK-mediated compound phosphorylation by measuring parent compound level per 5x10^5 cells at 10 umol/L after 1 hr by UPLC-MS/MS analysis. Format: ADME, cell-based. As to conditions: 10 µM. Put shortly: (§1)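 BJ (normal) and HCT116 (malignant) cells exposed to nucleoside at 1 or 10 μmol/L for 1 or 3 h. Intracellular nucleoside and its monophosphate quantified against synthetic monophosphate standards. Values given as pmol per 5 × 10^5 cells.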

The target of series [6] is T1, Adenosine kinase. Nature of the series: Drug metabolism in human HCT116 cells assessed as ADK-mediated compound phosphorylation by measuring parent compound level per 5x10^5 cells at 10 umol/L after 3 hrs by UPLC-MS/MS analysis. Format: ADME, cell-based. As to conditions: 10 µM. Put shortly:
as §1

Series [7] concerns OCI-AML2. Nature of the series: Mitochondrial toxicity in human OCI-AML2 cells assessed as effect on UQCRC2 protein expression at 1 to 5 times IC50 after 24 to 72 hrs by Western blot analysis. It is filed as cell-based. (In general: In western blotting, separated proteins are transferred to a membrane and probed.)
Series [8] relates to HeLa S3. The series can be described thus: Antiproliferative activity against human HeLaS3 cells after 72 hrs by XTT assay. The note with it: HeLa S3, 72 h. Format: functional, cell-based. (In general: Tetrazolium assays rely on reduction of a dye to a coloured formazan, in cell work by metabolically active cells.)
Series [9] addresses T1, Adenosine kinase. The series can be described thus: Drug metabolism in human BJ cells assessed as ADK-mediated compound phosphorylation by measuring parent compound level per 5x10^5 cells at 1 umol/L after 3 hrs by UPLC-MS/MS analysis. Format: ADME, cell-based. As to conditions: 1 µM. The method in brief:
as §1

Series [10] concerns DNA. The series can be described thus: Induction of DNA damage in human U2OS cells transfected with 53BP1-GFP fusion gene assessed as increase in number of foci per nucleus at 1 to 5 times IC50 concentration measured at 1 hr intervals for 11 hrs by fluorescence-based assay. It is filed as functional, cell-based. The method in brief: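 U2OS osteosarcoma reporter line stably expressing 53BP1-GFP treated up to 11 h, with etoposide as the double-strand-break reference. 53BP1 foci in nuclei imaged by confocal microscopy (40× objective).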

Series [11] deals with CCRF-CEM. Nature of the series: Induction of cell cycle arrest in human CCRF-CEM cells assessed as accumulation at G0/G1 phase at 5 times IC50 concentration after 24 hrs by propidium iodide-staining based flow cytometry (reference value: 39.70%). Format: functional.
In series [12] the test system is A549. Nature of the series: Antiproliferative activity against human A549 cells after 3 days by MTS assay. The note with it: A549, 72 h. Format: functional, cell-based.
The test system of series [13] is OCI-AML2. Nature of the series: Mitochondrial toxicity in human OCI-AML2 cells assessed as inhibition of MT-ND1 gene expression at 1 to 5 times IC50 after 24 to 72 hrs by RT-PCR analysis. It is filed as cell-based. Put shortly:
(§2)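 Expression of the mitochondrial genes MT-CO2 and MT-ND1 measured.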

Series [14] deals with OCI-AML2. Nature of the series: Mitochondrial toxicity in human OCI-AML2 cells assessed as inhibition of MT-CO2 gene expression at 1 to 5 times IC50 after 24 to 72 hrs by RT-PCR analysis. It is filed as cell-based. The method in brief:
as §2

Series [15] can be described thus: Chemical stability of the compound assessed as compound remaining after 60 mins relative to control. It is filed as physicochemical. The note with it: read-out: Stability.
Series [16] concerns CCRF-CEM. Nature of the series: Inhibition of DNA synthesis in human CCRF-CEM cells assessed as DNA synthesis level at 5 times IC50 concentration after 24 hrs by BrdU incorporation assay (reference value: 43.39%). Format: functional. Set-up: scale not given: the % may be the effect or the level left.
Series [17] deals with Hepatitis C virus. Nature of the series: Antiviral activity against Hepatitis C virus genotype 2a infected in human Huh-luc replicon cells after 3 days by luciferase assay. As to conditions: subtype 2a, 72 h. Format: functional, organism-based, Hepacivirus hominis.
Series [18] has as its system OCI-AML2. Nature of the series: Mitochondrial toxicity in human OCI-AML2 cells assessed as reduction in SDHB protein expression at 1 to 5 times IC50 after 24 to 72 hrs by Western blot analysis. It is filed as cell-based.
Series [19] is described as follows: Mitochondrial toxicity in human OCI-AML2 cells assessed as reduction in oxidative phosphorylation-based viability after 72 hrs by CellTiterGlo assay. Format: cell-based. The method in brief: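 OCI-AML2 leukemia cells, which rely on mitochondrial OXPHOS, treated for 3 days in a survival assay; IC50 reported.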
Series [20] concerns OCI-AML2. Nature of the series: Mitochondrial toxicity in human OCI-AML2 cells assessed as reduction in CO2 protein expression at 1 to 5 times IC50 after 24 to 72 hrs by Western blot analysis. It is filed as cell-based.
Series [21] addresses T1, Adenosine kinase. The series can be described thus: Drug metabolism in human BJ cells assessed as ADK-mediated compound phosphorylation by measuring parent compound level per 5x10^5 cells at 1 umol/L after 1 hr by UPLC-MS/MS analysis. As to conditions: 1 µM. Format: ADME, cell-based. Put shortly:
as §1

Series [22] concerns the target T1, Adenosine kinase. The series can be described thus: Drug metabolism in human HCT116 cells assessed as ADK-mediated compound phosphorylation by measuring parent compound level per 5x10^5 cells at 1 umol/L after 3 hrs by UPLC-MS/MS analysis. The note with it: 1 µM. It is filed as ADME, cell-based. The method in brief: as §1
The target in series [23] is T1, Adenosine kinase. Nature of the series: Drug metabolism in human HCT116 cells assessed as ADK-mediated compound phosphorylation by measuring parent compound level per 5x10^5 cells at 1 umol/L after 1 hr by UPLC-MS/MS analysis. Format: ADME, cell-based. The note with it: 1 µM. Put shortly: as §1
In series [24] the test system is CCRF-CEM. The series can be described thus: DNA incorporation activity in human CCRF-CEM assessed as NMP content per microgram of nucleic acid at 4.48 uM after 2.5 hrs by […]. It is filed as functional. The method in brief: (§3)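 CCRF-CEM cells exposed to nucleoside for 2.5 h, then harvested at once. RNA and DNA isolated separately and enzymatically digested; nucleoside content of each nucleic acid fraction quantified by HPLC-MS.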

The target in series [25] is T1, Adenosine kinase. The series can be described thus: Drug metabolism in human BJ cells assessed as ADK-mediated compound phosphorylation by measuring parent compound level per 5x10^5 cells at 10 umol/L after 3 hrs by UPLC-MS/MS analysis. Format: ADME, cell-based. The note with it: 10 µM. The method in brief: as §1
Series [26] has as its target T1, Adenosine kinase. The series can be described thus: Drug metabolism in human BJ cells assessed as ADK-mediated compound phosphorylation by measuring parent compound level per 5x10^5 cells at 10 umol/L after 1 hr by UPLC-MS/MS analysis. The note with it: 10 µM. Format: ADME, cell-based. The method in brief: as §1
Series [27] has as its system OCI-AML2. The series can be described thus: Mitochondrial toxicity in human OCI-AML2 cells assessed as effect on ATP5A protein expression at 1 to 5 times IC50 after 24 to 72 hrs by Western blot analysis. Format: cell-based.
Series [28] has as its system CCRF-CEM. The series can be described thus: RNA incorporation activity in human CCRF-CEM assessed as NMP content per microgram of nucleic acid at 3.52 uM after 2.5 hrs by […]. It is filed as functional. The method in brief:
as §3

Series [29] has as its system CCRF-CEM. Nature of the series: DNA incorporation activity in human CCRF-CEM assessed as NMP content per microgram of nucleic acid at 3.52 uM after 2.5 hrs by […]. It is filed as functional. The method in brief: as §3

T1 sequence (P55263 whole entry): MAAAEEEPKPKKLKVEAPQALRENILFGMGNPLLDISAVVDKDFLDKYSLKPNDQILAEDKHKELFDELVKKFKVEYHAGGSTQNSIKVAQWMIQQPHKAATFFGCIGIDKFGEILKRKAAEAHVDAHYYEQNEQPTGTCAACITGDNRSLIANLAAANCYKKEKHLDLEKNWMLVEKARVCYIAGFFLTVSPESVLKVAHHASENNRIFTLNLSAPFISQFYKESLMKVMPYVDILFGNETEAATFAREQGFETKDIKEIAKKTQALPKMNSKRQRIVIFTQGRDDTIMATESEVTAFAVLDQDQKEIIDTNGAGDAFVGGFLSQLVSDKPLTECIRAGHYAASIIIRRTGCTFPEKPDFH

For the molecule `Cc1ncnc2c1c1occc1n2[C@@H]1O[C@H](CO)[C@@H](O)[C@H]1O`, the Activity in series [1] was 48%; in [3], 15.4 fmol; in [4], 3.4 fmol; in [7] it was “Non-Toxic”; in [11], 36.83%; in series [16], 38.88%. Further, the Activity result in series [18] is listed as “Toxic”; in [20], “Toxic”; in [24], 14.3 fmol; in series [27] it was “Non-Toxic”. The result in series [2] was inactive. For the same molecule, the Drug metabolism is listed as 119.93 pmol in [5]; 177.9 pmol in [6]; 247.21 pmol in [9]; 155.12 pmol in [21]; 66.31 pmol in series [22]; 27.92 pmol in [23]. Further, the Drug metabolism amounted to 464.66 pmol in [25] and 338.91 pmol in series [26]. For the same molecule, the 50% inhibitory concentration (IC50) in [8] is 2210 nM; in series [12], 3190 nM. In [10], the outcome was Active. In addition, the “inhibition (INH)” value in series [13] and in [14] was 50% each time. Besides, the remaining at 1 h in [15] was 99%. This molecule had an EC50 in series [17] of 240 nM. In series [19], the IC50 at 72 h came out at 340 nM.
As to `CSc1ncnc2c1c1occc1n2[C@@H]1O[C@H](CO)[C@@H](O)[C@H]1O`, the Activity worked out at 56% in series [1], 33.16% in series [11] and 41.8% in series [16]. Further, the outcome in series [2] was inactive. Besides, the 50% inhibitory concentration (IC50) in series [8] was 2960 nM; in series [12], 4860 nM. Besides, the “inhibition (INH)” value in series [13] and in [14] was 50% throughout. In addition, in series [15], the remaining at 1 h is 99%. Moreover, the EC50 in series [17] turned out to be 240 nM. The half-maximal inhibitory concentration (IC50) at 72 h in [19] was found to be 190 nM.
For the molecule `Cc1ncnc2c1c1c(ccn1C)n2[C@@H]1O[C@H](CO)[C@@H](O)[C@H]1O`, the Activity in series [1] is reported as 42%; in series [28] it was 3.74 fmol; in [29], 14.1 fmol; in series [11], 34.66%; in [16], 59.89%. Moreover, in series [2], the outcome was inactive. For the same molecule, the Drug metabolism worked out at 450.1 pmol in series [5]; 476.53 pmol in series [6]; 173.96 pmol in series [9]; 87.1 pmol in series [21]; 136.87 pmol in series [22]; 54.04 pmol in [23]. In addition, the values for the Drug metabolism in series [25] and in series [26] were 753.01 pmol and 220.71 pmol, respectively. Moreover, the IC50 was determined as 1190 nM in series [8] and 2080 nM in [12]. Also, in [10], the outcome was Active. Moreover, in series [15], the remaining at 1 h came out at 93%. Besides, the EC50 in series [17] was found to be 120 nM.

The term IC50 denotes the concentration at which inhibition is half-maximal. A word on the EC50: it is the concentration at which the effect is half-maximal.
